Tests used:
Cavia porcellus [1] = organism: Cavia porcellus; assay: In vitro muscarinic activity against guinea pig ileum was determined; assay type: functional
Method in brief: (§1)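 Isolated ileum contractions recorded isotonically at 1 g tension with a displacement transducer. Cumulative concentration-response curves built by raising agonist concentration stepwise by a factor of 2.15. Maximal response expressed as a percentage of the carbachol maximum.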

[2] = biological target: Muscarinic acetylcholine receptor; assay: Dissociation constant of the drug-Muscarinic acetylcholine receptor complex.; assay type: protein assay, Cavia porcellus
Cavia porcellus [3] = organism: Cavia porcellus; assay: Maximal contractile response as a percentage of that elicited by carbachol.; assay type: functional; method in brief: as §1
[4] = biological target: Muscarinic acetylcholine receptor; assay: In vitro inhibition of binding of (-)-[3H]-NMS to Muscarinic acetylcholine receptor of rat cerebral cortex was determined; assay type: tissue-based
Method in brief: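 Rat cerebral cortex (male Sprague-Dawley, 200–300 g) homogenised in 50 mM Na-K phosphate buffer, pH 7.4, then centrifuged and resuspended at 10 mg wet tissue/mL. Competition with 0.3 nM (–)-[3H]NMS for 30 min at 30 °C, followed by filtration. Nonspecific binding defined with 10 μM atropine. IC50 from a one-site nonlinear fit, converted to Ki by Cheng-Prusoff using NMS Kd 0.076 nM. Three experiments, each in triplicate.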

Row | Structure (SMILES) | EC50 (Cavia porcellus [1]) | Kd [2] | Emax (Cavia porcellus [3]) | Ki [4]
1 | CC1CCC(=O)N1CC#CCN(C)C (configuration not stated) | 0.91 µM | 4.3 µM | 102 | 2.2 µM
2 | CC1CC(=O)N1CC#CCN1CCCC1 (configuration not stated) | – | 1.7 µM | 0 | 0.99 µM
3 | CC1CCC(=O)N1CC#CCN1CCCC1 (configuration not stated) | – | 0.093 µM | 0 | 0.056 µM
4 | O=C1CCCN1CC#CCN1CCCC1 [OXOTREMORINE] | 0.035 µM | 0.93 µM | 100 | 0.83 µM
5 | O=C1CCN1CC#CCN1CCCC1 | 0.29 µM | – | 100 | 0.94 µM
6 | CC1CC(=O)N1CC#CCN(C)C (configuration not stated) | 88 µM | – | 95 | 43 µM
7 | CC1CN(CC#CCN2CCCC2)C1=O (configuration not stated) | 24 µM | – | 23 | 5.6 µM
8 | CC1CC(=O)N(CC#CCN2CCCC2)C1 (configuration not stated) | – | 10 µM | 0 | 5 µM
9 | CC1CC(=O)N1CC#CC[N+](C)(C)C (configuration not stated) | 55 µM | – | 97 | 19.6 µM
10 | CC1CCC(=O)N1CC#CC[N+](C)(C)C (configuration not stated) | 0.18 µM | 1.7 µM | 100 | 0.61 µM
11 | CC1CCN(CC#CCN2CCCC2)C1=O (configuration not stated) | 0.5 µM | 11.5 µM | 100 | 1.2 µM
